# DNMT1 block: DNMT1 (human) enzyme inhibition; DNMT1 molecular beacon, Hinp1I cleavage, fluorescence; inhibition (reported as % activation of signal), % at 10 µM; hit rate 0.83% among 360,000; AID 588458; in the data active = inhibition above about 50%
# STEP inh: STEP (human) phosphatase inhibition. inhibition, % at 20 µM. hit rate 0.25% among 360,000. recombinant STEP, OMFP fluorogenic substrate, fluorescence. P54829;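 active = inhibition at 20 µM, scaled per plate between control wells, above about 37%, limit read from the data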
#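 Material: STEP (striatal-enriched tyrosine phosphatase) enzyme, cell-free | Medium: 50 mM Bis-Tris pH 6.0 with 2.5 mM DTT and 0.005% Tween 20 | Read-out: Percent inhibition scaled to no-enzyme and uninhibited-enzyme controls, plate-pattern corrected | Signal: Fluorescence read at 480 nm ex / 540 nm em | Times: 20 min reaction, room temperature, in the dark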
# SUMO1 PPI mod: modulators of human SUMO1-mediated protein-protein interactions | hit rate 0.33% among 360,000 | SUMO1 binding to a labelled peptide, TR-FRET, 1 h | inhibition, % at 20 µM | P63165; in the data active = inhibition above about 37%
# LMPTP inh: blocks human LMPTP phosphatase; P24666; recombinant LMPTP-A, OMFP fluorogenic substrate, fluorescence intensity; inhibition, % at 20 µM; hit rate 0.22% among 360,000; AID 651560;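 active = compounds that cut the enzyme signal by at least half of the control window in the single-dose screen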
# Target sequence (P24666 whole entry, looked up): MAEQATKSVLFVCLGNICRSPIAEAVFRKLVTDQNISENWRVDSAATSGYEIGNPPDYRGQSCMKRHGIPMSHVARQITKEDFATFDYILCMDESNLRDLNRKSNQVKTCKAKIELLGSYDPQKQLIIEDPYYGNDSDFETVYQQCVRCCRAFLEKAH
#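 Assay system: LMPTP-A phosphatase enzyme | Input: 0.625 nM enzyme | Also added: Fluorogenic phosphatase substrate OMFP at 400 µM final | Compound dosing: One test concentration per compound, 20 µM, with 3% DMSO overall | Schedule: 50 min enzyme reaction at room temperature, protected from light | Signal: Fluorescence intensity | Benchmarks: no-enzyme and uninhibited controls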
# NadD block: NadD (S. aureus) enzyme inhibition | AID 602399 | hit rate 0.78% among 360,000 | purified NadD enzyme, colorimetric absorbance read-out | inhibition, % at 20 µM; in the data active = inhibition above about 26%
# Scp1 inh: Scp-1 (human) phosphatase inhibition | Q9GZU7 | Recombinant Scp1, phosphopeptide, malachite green phosphate absorbance | inhibition, % at 20 µM | hit rate 0.88% among 340,000 | AID 493091;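 active = inhibition above about 50% at 20 µM, limit read from the data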
# Target sequence (Q9GZU7 76-261 limits assumed): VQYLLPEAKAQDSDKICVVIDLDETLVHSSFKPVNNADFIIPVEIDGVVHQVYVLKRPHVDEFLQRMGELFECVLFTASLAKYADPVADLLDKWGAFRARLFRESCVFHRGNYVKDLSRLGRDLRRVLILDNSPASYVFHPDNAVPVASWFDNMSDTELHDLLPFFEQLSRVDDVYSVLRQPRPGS
#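 System: truncated SCP-1 phosphatase (76-261aa); medium: Tris acetate buffer pH 5.5 with MgCl2 and Tween-20; incubation: 45 min room-temperature reaction, 5 min colour, 30 min stabiliser; compound: single 20 µM dose, 1% DMSO; reagent: Phosphorylated 17-residue peptide substrate; read-out: % inhibition at 20 µM; technique: colorimetric free-phosphate detection, absorbance 630 nm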
# Numbers stand for hits; 0 = inactive; - = no result shown. An excerpt weighted towards active compounds, which were near 2.3% of everything screened.
SMILES,DNMT1 block,STEP inh,SUMO1 PPI mod,LMPTP inh,NadD block,Scp1 inh
C=CCSc1nnc(NC(=O)CSc2nc3ccccc3[nH]2)s1,0,0,0,0,0,0
Cc1cc2c(cc1C)NC1(C(=O)Nc3ccccc31)C1=C(CC(C)(C)CC1=O)N2 (centres undefined),0,0,51,0,0,0
CCOC(=O)Cc1cc(=O)n(-c2nc3ccccc3s2)[nH]1,0,0,38,0,0,0
CN1CCN(C(=O)c2sc(=S)n(-c3ccccc3)c2N)CC1,0,96,0,0,0,0
c1ccc2c(c1)Sc1cnccc1N2CC1CO1 (centres undefined),0,0,0,0,0,-
CN(C)c1ccc(NC(=O)CSc2nnc(-c3ccco3)c(-c3ccco3)n2)cc1,0,0,0,0,0,0
O=C(COC(=O)Cc1ccc(Cl)c(Cl)c1)NCc1ccco1,0,0,0,0,0,0
CSc1ncnc2c1ncn2CCCN(C)Cc1ccco1,0,0,0,0,0,-
CCn1cc(C(=O)O)c(=O)c2cc(F)c(N3CCN(S(=O)(=O)c4ccc5c(c4)OCCO5)CC3)cc21,0,0,0,62,0,0
Nc1ccc2nc(CCc3ccccc3)[nH]c2c1,0,0,0,0,0,0
CN(C)c1ccc(/C=C/C=C2/SC(=S)N(c3ccccc3)C2=O)cc1,0,0,0,0,43,0
Oc1cc(Nc2ccncc2)cc2cccnc12,0,0,0,56,0,0
Cc1noc(NS(=O)(=O)c2ccc(NC(=O)c3cccc(S(=O)(=O)Nc4ccccc4F)c3)cc2)c1C,0,0,0,0,0,0
Cc1ccc2oc(-c3cccc(NC(=O)Cc4cccs4)c3)nc2c1,0,0,0,0,0,0
O=C(Nc1ccc(-c2nc3ccccc3[nH]2)cc1)c1ccc2c(c1)OCO2,0,0,42,0,0,0
C=CC(=O)N1C/C(=C/c2ccc(F)cc2)C(=O)/C(=C\c2ccc(F)cc2)C1,93,0,76,0,0,85
NCCCCCC(=O)N/N=C/c1coc2ccccc2c1=O,0,0,0,0,0,0
Cc1cccc(C)c1NC(=O)CSc1nnc(-c2ccco2)c(-c2ccco2)n1,116,39,51,57,32,77
O=C(Nc1cccc(C(F)(F)F)c1)c1ccc2nc(-c3ccco3)c(-c3ccco3)nc2c1,85,0,0,0,65,84
Cc1cc(/C=C2/SC(=S)N(c3cccc(C(F)(F)F)c3)C2=O)c(C)n1-c1cccnc1,51,0,0,0,44,0
O=C1C2CSCN2C(=O)CN1CCCN1CCN(C(c2ccccc2)c2ccccc2)CC1 (centres undefined),0,0,0,0,0,0
CC1CCC(CN2C(Nc3ccccc3)=NC[C@@H]2C)CC1 (some centres undefined),0,0,0,0,0,0
CCOC(=O)c1c(NC(C)=O)sc2c(OCCN(CC)CC)c(Br)ccc12,0,0,0,0,0,0
CCC(C)Nc1nc(-c2ccc3c(c2)NC(=O)CO3)cs1 (centres undefined),0,0,0,48.3,0,0
CCCC1=NN2C(=N)/C(=C\c3cc(C)n(-c4cccc(C)c4)c3C)C(=O)N=C2S1,56,0,0,0,53,0
SMILES,DNMT1 block,STEP inh,SUMO1 PPI mod,LMPTP inh,NadD block,Scp1 inh
O=C1C(=O)N(c2ccc(O)cc2)C(c2ccccc2[N+](=O)[O-])/C1=C(\O)c1ccccc1 (centres undefined),0,0,0,0,0,0
Oc1ccc(Nc2ccnc3cc(Cl)ccc23)cc1,0,0,0,0,0,0
O=C(COC(=O)c1ccco1)Nc1nc2c(F)c(F)c(F)cc2s1,0,0,0,0,0,0
NC(=S)n1[nH]c(-c2ccc([N+](=O)[O-])cc2)c(N=Nc2cccc(Cl)c2)c1=O,0,0,0,0,93,0
Cc1cc(N/N=C/c2ccccc2O)nc(-c2ccccc2O)n1,0,0,42.3,0,0,0
CCOC(=O)C1CCCN(C(=O)c2ccccc2NC(=O)C2=C(C)OCCS2)C1 (centres undefined),0,0,0,0,0,0
CC(=O)NC(c1ccccc1)c1cc(Cl)c2cccnc2c1O (centres undefined),0,0,0,0,0,0
Clc1ccc2c(N/N=C/c3cccnc3)ccnc2c1,0,0,0,0,0,0
O=S(=O)(Nc1cccc(-c2ccc(N3CCCCCC3)nn2)c1)c1ccc(F)cc1,0,0,0,0,0,0
